Measurements: ChEMBL document CHEMBL4480426, “Novel multi-target directed ligands based on annelated xanthine scaffold with aromatic substituents acting on adenosine receptor and monoamine oxidase B. Synthesis, in vitro and in silico studies” (Bioorg Med Chem, 2019)

What was measured:
[1] = target: T1, Amine oxidase [flavin-containing] B (Homo sapiens, UniProt P27338); test: Inhibition of recombinant human MAOB expressed in baculovirus infected BTI insect cells at 1 to 100 uM using p-tyramine as substrate preincubated for 30 mins followed by substrate addition and measured over 45 mins by horseradish peroxidase-Amplex Red-coupled fluorometric assay relative to control; conditions: 0.75 h
T1 sequence (P27338 whole entry): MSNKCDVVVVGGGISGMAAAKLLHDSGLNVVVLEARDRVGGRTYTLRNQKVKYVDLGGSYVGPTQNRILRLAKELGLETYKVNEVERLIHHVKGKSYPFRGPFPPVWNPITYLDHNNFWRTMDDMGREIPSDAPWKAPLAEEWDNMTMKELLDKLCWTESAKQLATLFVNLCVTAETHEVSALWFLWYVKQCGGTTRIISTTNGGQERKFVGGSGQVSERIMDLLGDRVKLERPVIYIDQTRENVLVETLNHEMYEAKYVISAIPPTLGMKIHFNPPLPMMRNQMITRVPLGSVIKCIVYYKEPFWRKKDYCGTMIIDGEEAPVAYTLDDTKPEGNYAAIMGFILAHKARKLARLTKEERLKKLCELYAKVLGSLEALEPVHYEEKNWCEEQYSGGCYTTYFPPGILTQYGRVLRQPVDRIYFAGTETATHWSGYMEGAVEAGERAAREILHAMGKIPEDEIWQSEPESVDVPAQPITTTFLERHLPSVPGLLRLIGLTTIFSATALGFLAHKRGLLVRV
Summary of the method: (§1)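 Human recombinant MAO-A or MAO-B enzyme. Activity detected fluorometrically with the Amplex Red monoamine oxidase assay.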

[2] = target: T2, Adenosine receptor A2b (Homo sapiens) (UniProt P29275); test: Displacement of [3H]PSB603 from recombinant human adenosine A2b receptor expressed in HEK293 cells at 1 uM relative to control; format: cell-based
T2 sequence (whole entry): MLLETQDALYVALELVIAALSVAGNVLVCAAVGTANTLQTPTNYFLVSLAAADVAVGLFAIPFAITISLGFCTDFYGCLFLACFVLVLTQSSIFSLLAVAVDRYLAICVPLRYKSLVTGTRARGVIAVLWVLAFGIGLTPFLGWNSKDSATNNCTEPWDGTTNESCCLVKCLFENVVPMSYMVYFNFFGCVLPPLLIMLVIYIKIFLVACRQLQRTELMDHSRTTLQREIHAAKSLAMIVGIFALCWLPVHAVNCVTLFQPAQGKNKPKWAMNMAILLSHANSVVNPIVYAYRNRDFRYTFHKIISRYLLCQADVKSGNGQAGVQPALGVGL
Summary of the method: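 Purchased membranes of HEK cells expressing human A2A ([3H]MSX-2) or human A2B ([3H]PSB-603). A single high compound concentration is screened first; for potent compounds, full inhibition curves spanning 3 orders of magnitude. At least three independent experiments.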

[3] = target: T3, Amine oxidase [flavin-containing] A (Homo sapiens, UniProt P21397); test: Inhibition of recombinant human MAOA expressed in baculovirus infected BTI insect cells at 1 to 100 uM using p-tyramine as substrate preincubated for 30 mins followed by substrate addition and measured over 45 mins by horseradish peroxidase-Amplex Red-coupled fluorometric assay relative to control; conditions: 0.75 h; summary of the method: as §1
T3 sequence (P21397 whole entry): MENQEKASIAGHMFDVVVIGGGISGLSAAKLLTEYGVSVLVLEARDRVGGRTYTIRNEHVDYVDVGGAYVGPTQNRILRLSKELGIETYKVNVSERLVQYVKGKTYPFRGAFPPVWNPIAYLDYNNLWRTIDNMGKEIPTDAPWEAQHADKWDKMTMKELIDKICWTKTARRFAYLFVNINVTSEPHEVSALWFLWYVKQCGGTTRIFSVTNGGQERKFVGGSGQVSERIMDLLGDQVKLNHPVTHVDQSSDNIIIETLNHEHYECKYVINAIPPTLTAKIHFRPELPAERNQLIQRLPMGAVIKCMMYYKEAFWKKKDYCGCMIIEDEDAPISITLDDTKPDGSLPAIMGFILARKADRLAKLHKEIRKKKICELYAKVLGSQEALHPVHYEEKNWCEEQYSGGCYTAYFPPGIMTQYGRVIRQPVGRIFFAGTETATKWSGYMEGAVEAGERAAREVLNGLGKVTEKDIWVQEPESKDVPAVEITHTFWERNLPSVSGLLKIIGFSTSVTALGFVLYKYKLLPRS

Adenosine receptor A1 [4] = target: T4, Adenosine receptor A1 (Homo sapiens, UniProt P30542); test: Displacement of [3H]CCPA from recombinant human adenosine A1 receptor expressed in CHO cells; format: cell-based
T4 sequence (P30542 whole entry): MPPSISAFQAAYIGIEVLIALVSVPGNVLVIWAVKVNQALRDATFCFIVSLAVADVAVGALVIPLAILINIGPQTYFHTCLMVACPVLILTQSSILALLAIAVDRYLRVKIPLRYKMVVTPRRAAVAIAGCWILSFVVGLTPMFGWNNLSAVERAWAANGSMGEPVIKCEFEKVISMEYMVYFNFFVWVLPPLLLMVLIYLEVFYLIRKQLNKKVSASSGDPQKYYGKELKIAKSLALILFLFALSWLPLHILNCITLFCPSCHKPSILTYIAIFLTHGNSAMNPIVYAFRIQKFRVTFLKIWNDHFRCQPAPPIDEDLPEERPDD

Adenosine receptor A2a = Adenosine receptor A2a (Homo sapiens, UniProt P29274); test: Displacement of [3H]MSX2 from recombinant human adenosine A2a receptor expressed in HEK293 cells; format: cell-based
[5] = target: T5, Adenosine receptor A3 (Homo sapiens) (UniProt P0DMS8); test: Displacement of [3H]PSB11 from recombinant human adenosine A3 receptor expressed in CHO cells at 1 uM relative to control; format: cell-based
T5 sequence (whole entry): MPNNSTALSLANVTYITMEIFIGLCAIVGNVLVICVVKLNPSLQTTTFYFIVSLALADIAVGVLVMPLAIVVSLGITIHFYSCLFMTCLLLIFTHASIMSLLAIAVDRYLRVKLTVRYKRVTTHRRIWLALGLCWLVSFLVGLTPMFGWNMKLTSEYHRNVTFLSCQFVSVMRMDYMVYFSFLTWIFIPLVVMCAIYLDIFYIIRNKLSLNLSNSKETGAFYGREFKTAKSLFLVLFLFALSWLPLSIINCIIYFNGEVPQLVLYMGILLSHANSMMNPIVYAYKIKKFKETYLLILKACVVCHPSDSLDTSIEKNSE
Summary of the method: (§2)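 Purchased membranes of CHO cells expressing human A1 ([3H]CCPA) or human A3 ([3H]PSB-11). A single high compound concentration is screened first; for potent compounds, full inhibition curves spanning 3 orders of magnitude. At least three independent experiments.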

[6] = target: T3, Amine oxidase [flavin-containing] A; test: Inhibition of recombinant human MAOA expressed in baculovirus infected BTI insect cells using p-tyramine as substrate preincubated for 30 mins followed by substrate addition and measured over 45 mins by horseradish peroxidase-Amplex Red-coupled fluorometric assay; summary of the method: as §1
Adenosine receptor A2b = target: T6, Adenosine receptor A2b (Homo sapiens, UniProt P29275); test: Displacement of [3H]PSB603 from recombinant human adenosine A2b receptor expressed in HEK293 cells; format: cell-based
T6 sequence (P29275 whole entry): T2 sequence (whole entry)

Adenosine receptor A3 = target: T7, Adenosine receptor A3 (Homo sapiens, UniProt P0DMS8); test: Displacement of [3H]PSB11 from recombinant human adenosine A3 receptor expressed in CHO cells; format: cell-based
T7 sequence (P0DMS8 whole entry): T5 sequence (whole entry)

[7] = target: T1, Amine oxidase [flavin-containing] B; test: Inhibition of recombinant human MAOB expressed in baculovirus infected BTI insect cells using p-tyramine as substrate preincubated for 30 mins followed by substrate addition and measured over 45 mins by horseradish peroxidase-Amplex Red-coupled fluorometric assay; summary of the method: as §1
[8] = target: T8, Adenosine receptor A1 (Homo sapiens) (UniProt P30542); test: Displacement of [3H]CCPA from recombinant human adenosine A1 receptor expressed in CHO cells at 1 uM relative to control; format: cell-based; summary of the method: as §2
T8 sequence (whole entry): T4 sequence (P30542 whole entry)

Adenosine receptor A1 [9] = target: T9, Adenosine receptor A1 (Rattus norvegicus, UniProt P25099); test: Displacement of [3H]CCPA from adenosine A1 receptor in rat brain cortical membranes; format: cell membranes
T9 sequence (P25099 whole entry): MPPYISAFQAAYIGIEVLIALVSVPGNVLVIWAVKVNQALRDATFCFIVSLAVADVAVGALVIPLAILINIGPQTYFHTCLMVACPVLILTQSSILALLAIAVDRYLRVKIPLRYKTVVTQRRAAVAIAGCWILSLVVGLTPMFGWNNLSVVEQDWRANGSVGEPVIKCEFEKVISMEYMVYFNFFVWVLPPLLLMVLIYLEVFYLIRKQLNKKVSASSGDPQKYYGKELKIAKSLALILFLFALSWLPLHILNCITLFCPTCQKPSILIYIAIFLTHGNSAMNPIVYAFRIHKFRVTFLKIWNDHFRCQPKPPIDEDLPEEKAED

Chain of Adenosine receptor A2a (P29274 whole entry): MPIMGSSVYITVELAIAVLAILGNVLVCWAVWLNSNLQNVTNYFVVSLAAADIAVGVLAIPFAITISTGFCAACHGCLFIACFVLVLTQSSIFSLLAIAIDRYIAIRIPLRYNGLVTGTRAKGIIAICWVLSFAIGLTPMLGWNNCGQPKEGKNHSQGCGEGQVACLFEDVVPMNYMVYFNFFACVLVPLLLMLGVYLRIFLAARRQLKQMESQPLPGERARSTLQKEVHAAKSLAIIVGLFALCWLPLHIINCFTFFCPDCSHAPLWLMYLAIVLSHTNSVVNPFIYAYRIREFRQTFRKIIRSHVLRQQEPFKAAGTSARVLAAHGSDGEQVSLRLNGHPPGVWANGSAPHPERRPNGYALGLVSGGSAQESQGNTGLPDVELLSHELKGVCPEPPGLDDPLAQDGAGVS

SMILES | inhibition (INH) [1] | inhibition [2] | inhibition (INH) [3] | Ki (Adenosine receptor A1 [4]) | Ki (Adenosine receptor A2a) | inhibition [5] | IC50 [6] | Ki (Adenosine receptor A2b) | Ki (Adenosine receptor A3) | IC50 [7] | inhibition [8] | Ki (Adenosine receptor A1 [9])
Cn1c(=O)c2c(nc3n2CCCCN3Cc2ccc(F)c(Br)c2)n(C)c1=O | – | 43% | -6% | > 1000 nM | > 1000 nM | 20% | > 1000 nM | > 1000 nM | > 1000 nM | 171 nM | 23% | –
Cn1c(=O)c2c(nc3n2CCCN3CCc2cccnc2)n(C)c1=O | 1% | – | – | – | 3040 nM | – | – | > 1000 nM | > 1000 nM | > 1000 nM | – | > 1000 nM
Cn1c(=O)c2c(nc3n2CCCCN3Cc2ccc(Cl)cc2)n(C)c1=O | – | 13% | 6% | > 1000 nM | > 1000 nM | 10% | > 1000 nM | > 1000 nM | > 1000 nM | 364 nM | 13% | –

Continued by falling Ki (Adenosine receptor A2a), values first:

inhibition (INH) [1] | inhibition [2] | inhibition (INH) [3] | Ki (Adenosine receptor A1 [4]) | Ki (Adenosine receptor A2a) | inhibition [5] | IC50 [6] | Ki (Adenosine receptor A2b) | Ki (Adenosine receptor A3) | IC50 [7] | inhibition [8] | Ki (Adenosine receptor A1 [9]) | SMILES
20% | – | – | – | 2020 nM | – | – | > 1000 nM | > 1000 nM | > 1000 nM | – | 2650 nM | Cn1c(=O)c2c(nc3n2CCCN3Cc2cccs2)n(C)c1=O
39% | 40% | 14% | > 1000 nM | 1080 nM | 11% | > 1000 nM | > 1000 nM | > 1000 nM | > 1000 nM | 11% | – | Cn1c(=O)c2c(nc3n2CCCCN3Cc2ccccc2F)n(C)c1=O
– | 21% | 13% | > 1000 nM | 887 nM | 37% | > 1000 nM | > 1000 nM | > 1000 nM | 991 nM | 24% | – | Cn1c(=O)c2c(nc3n2CCN3Cc2ccccc2Br)n(C)c1=O
– | 41% | 4% | > 1000 nM | 881 nM | 15% | > 1000 nM | > 1000 nM | > 1000 nM | 343 nM | 10% | – | Cn1c(=O)c2c(nc3n2CCCCN3Cc2ccccc2Cl)n(C)c1=O
39% | 30% | 11% | 396 nM | 369 nM | 22% | > 1000 nM | > 1000 nM | > 1000 nM | > 1000 nM | – | – | Cn1c(=O)c2c(nc3n2CCN3Cc2cccc(Br)c2)n(C)c1=O
